In ChEMBL document CHEMBL3745654, “N-Alkylated arylsulfonamides of (aryloxy)ethyl piperidines: 5-HT(7) receptor selectivity versus multireceptor profile” (Bioorg Med Chem, 2016):

How the values were obtained:
[1] = Intrinsic clearance in mouse liver microsomes at 20 uM at pH 7.4 incubated for 15 mins by UPLC/MS analysis in presence of NADPH; format: ADME; details: read-out: CLH
[2] = target: T1, 5-hydroxytryptamine receptor 7 (Homo sapiens, UniProt P34969); test: Displacement of [3H]-5-CT from human 5-HT7B receptor expressed in HEK293 cells incubated for 1 hr; format: cell-based
T1 sequence (P34969 whole entry): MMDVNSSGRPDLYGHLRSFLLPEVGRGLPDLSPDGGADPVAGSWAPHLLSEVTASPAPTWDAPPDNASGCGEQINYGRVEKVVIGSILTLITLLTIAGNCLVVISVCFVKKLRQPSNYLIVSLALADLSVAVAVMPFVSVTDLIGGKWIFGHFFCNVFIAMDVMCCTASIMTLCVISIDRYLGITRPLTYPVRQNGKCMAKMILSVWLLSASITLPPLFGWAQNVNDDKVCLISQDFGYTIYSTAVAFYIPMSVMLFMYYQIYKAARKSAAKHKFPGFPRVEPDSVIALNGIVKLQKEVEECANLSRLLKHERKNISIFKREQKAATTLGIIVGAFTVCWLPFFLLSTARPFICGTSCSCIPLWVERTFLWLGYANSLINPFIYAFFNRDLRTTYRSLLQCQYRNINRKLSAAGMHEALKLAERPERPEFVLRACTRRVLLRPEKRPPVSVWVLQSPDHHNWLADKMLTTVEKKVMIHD
Outline: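 Membranes from HEK293 cells stably expressing human 5-HT7b receptor, with [3H]-5-CT (39.2 Ci/mmol). Buffer: 50 mM Tris-HCl, 4 mM MgCl2, pargyline, 0.1% ascorbate. Incubation 1 h at 37 °C, then rapid filtration and counting of filter radioactivity. Non-specific binding defined with 5-HT. Triplicates at 7–8 concentrations (10^-11 to 10^-4 M). Ki by Cheng–Prusoff.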

D(2) dopamine receptor = D(2) dopamine receptor (Homo sapiens, UniProt P14416); test: Displacement of [3H]-Raclopride from human dopamine D2L receptor expressed in HEK293 cells incubated for 1 hr; format: cell-based
Sequence of D(2) dopamine receptor (P14416 whole entry): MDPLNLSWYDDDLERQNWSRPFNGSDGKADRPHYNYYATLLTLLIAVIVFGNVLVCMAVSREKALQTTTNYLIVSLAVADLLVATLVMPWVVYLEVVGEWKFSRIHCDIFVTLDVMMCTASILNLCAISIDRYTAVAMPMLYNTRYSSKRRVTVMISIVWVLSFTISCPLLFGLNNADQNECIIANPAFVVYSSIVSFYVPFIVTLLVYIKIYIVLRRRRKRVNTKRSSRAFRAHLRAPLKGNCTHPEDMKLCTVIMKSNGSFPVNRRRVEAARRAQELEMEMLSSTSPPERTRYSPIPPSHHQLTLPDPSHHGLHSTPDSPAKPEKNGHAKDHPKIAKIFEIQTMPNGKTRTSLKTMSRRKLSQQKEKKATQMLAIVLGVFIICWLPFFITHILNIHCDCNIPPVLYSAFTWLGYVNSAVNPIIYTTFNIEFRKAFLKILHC
Outline: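 Membranes from HEK293 cells stably expressing human D2L receptor, with [3H]-raclopride (74.4 Ci/mmol). Buffer: Tris-HCl, EDTA, MgCl2, 120 mM NaCl, 5 mM KCl, 1.5 mM CaCl2, ascorbate. Incubation 1 h at 37 °C, then filtration. Non-specific binding defined with (+)butaclamol. Triplicates at 7–8 concentrations (10^-11 to 10^-4 M). Ki by Cheng–Prusoff.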

[3] = target: T1, 5-hydroxytryptamine receptor 7; test: Antagonist activity at human 5-HT7B receptor expressed in HEK293 cells assessed as inhibition of 5-carboxamidotryptamine-induced cAMP production; format: functional, cell-based
Outline: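 HEK293 cells stably expressing human 5-HT7b receptor. Compound's ability to inhibit cAMP production induced by 10 nM 5-CT was measured in triplicate at 8 concentrations (10^-11 to 10^-4 M). Kb = IC50/(1 + A/EC50), where A is agonist concentration.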

[4] = target: Sodium-dependent serotonin transporter (Rattus norvegicus) (UniProt P31652); test: Displacement of [3H]-citalopram from rat cerebral cortex SERT at 1 uM; format: tissue-based
Sequence of Sodium-dependent serotonin transporter (Rattus norvegicus) (P31652 whole entry): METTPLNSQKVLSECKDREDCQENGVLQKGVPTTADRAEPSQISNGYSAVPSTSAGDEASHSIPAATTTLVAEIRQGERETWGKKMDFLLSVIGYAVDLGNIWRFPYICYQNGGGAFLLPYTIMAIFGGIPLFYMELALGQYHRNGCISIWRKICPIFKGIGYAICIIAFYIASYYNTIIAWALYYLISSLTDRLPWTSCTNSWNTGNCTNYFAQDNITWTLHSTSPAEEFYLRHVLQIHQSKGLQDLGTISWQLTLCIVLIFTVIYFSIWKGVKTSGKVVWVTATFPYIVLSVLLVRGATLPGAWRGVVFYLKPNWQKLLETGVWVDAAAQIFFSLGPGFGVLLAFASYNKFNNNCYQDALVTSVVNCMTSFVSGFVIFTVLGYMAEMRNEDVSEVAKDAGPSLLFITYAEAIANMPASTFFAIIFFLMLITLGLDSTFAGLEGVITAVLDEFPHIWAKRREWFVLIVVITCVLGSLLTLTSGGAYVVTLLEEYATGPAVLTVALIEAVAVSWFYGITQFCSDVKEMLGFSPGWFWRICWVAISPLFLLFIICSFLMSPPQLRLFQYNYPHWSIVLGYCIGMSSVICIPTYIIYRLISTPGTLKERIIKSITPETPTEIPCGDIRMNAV

[5] = target: T2, Adrenergic receptor alpha-1 (Rattus norvegicus, UniProt P15823+P23944+P43140); test: Displacement of [3H]-Prazosin form rat cerebral cortex alpha-1 adrenergic receptor after 60 mins by scintillation counting method; format: tissue-based
T2 sequence (P15823 whole entry): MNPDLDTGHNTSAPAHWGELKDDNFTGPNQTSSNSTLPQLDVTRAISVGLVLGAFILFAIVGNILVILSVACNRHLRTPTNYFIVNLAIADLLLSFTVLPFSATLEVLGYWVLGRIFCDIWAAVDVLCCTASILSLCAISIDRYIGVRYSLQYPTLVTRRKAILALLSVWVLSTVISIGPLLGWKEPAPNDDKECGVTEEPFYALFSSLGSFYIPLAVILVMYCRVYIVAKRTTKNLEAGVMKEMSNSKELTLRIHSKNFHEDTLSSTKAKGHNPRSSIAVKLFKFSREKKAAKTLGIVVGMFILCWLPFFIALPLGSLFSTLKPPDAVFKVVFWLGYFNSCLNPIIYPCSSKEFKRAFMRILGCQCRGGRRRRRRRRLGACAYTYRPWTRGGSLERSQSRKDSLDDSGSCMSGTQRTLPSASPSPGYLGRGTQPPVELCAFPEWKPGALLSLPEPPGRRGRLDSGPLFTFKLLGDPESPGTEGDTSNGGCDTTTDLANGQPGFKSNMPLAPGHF
T2 sequence (P23944 whole entry): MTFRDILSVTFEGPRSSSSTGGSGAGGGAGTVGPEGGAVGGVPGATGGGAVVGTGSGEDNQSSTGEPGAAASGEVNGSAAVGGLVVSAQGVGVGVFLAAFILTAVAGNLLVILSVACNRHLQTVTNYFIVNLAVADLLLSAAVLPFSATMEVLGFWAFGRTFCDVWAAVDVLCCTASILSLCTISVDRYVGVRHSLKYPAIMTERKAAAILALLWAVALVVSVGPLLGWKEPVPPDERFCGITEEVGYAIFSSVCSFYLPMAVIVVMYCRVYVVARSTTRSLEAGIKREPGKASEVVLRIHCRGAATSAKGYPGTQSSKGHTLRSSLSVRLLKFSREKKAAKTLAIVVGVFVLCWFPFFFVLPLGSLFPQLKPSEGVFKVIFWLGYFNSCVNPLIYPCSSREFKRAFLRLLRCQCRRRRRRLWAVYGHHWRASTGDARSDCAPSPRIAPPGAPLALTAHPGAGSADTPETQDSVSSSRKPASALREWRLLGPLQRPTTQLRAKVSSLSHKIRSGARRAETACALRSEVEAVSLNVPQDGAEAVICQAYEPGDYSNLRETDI
T2 sequence (P43140 whole entry): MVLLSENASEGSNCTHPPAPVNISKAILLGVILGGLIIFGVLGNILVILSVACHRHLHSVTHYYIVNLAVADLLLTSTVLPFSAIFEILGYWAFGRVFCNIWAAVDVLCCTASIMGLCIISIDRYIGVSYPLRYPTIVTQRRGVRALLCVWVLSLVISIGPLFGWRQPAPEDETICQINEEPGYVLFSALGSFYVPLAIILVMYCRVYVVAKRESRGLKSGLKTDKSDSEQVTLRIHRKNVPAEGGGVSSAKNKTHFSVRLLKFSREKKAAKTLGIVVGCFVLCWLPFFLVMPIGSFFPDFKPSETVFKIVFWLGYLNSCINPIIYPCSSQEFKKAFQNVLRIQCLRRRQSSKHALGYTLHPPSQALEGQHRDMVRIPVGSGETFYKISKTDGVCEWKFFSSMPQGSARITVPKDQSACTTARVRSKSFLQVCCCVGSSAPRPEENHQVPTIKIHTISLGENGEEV
Outline: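 Rat cerebral cortex membranes incubated with [3H]-prazosin (22 Ci/mmol; 0.6 nM). Compound tested at seven or eight concentrations (1 nM upward). Ki calculated by Cheng–Prusoff.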

[6] = Half life in mouse liver microsomes at 20 uM at pH 7.4 incubated for 15 mins by UPLC/MS analysis in presence of NADPH; format: ADME
Outline: (§1)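 Compound (20 µM) incubated with mouse liver microsomes (0.2 mg/ml) in 100 mM potassium phosphate, pH 7.4, 37 °C. Reaction started with NADPH-regenerating system; blank without NADPH run in parallel. Sampling at 5, 15, 30 and 60 min (some to 120 min), in duplicate. Levallorphan internal standard; UPLC/MS quantitation. t1/2 from ln % remaining vs time.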

[7] = Metabolic stability in mouse liver microsomes assessed as retention time of compound at 20 uM at pH 7.4 incubated for 15 mins by UPLC/MS analysis in presence of NADPH; format: ADME; details: pH 7.4, 0.25 h; outline: as §1

SMILES: CN(C1CCN(CCOc2ccccc2C(C)(C)C)CC1)S(=O)(=O)c1cnn(C)c1
- microsomal CLint at 20 µM [1]: 190 µL/min/mg
- Ki [2]: 0.058 µM
- Ki (D(2) dopamine receptor): 0.28 µM
- Kb [3]: 0.082 µM
- inhibition [4]: < 20%
- Ki [5]: > 0.3 µM
- half-life at 20 µM [6]: 20 min
- Retention_time [7]: 5.22 min

SMILES: CN(C1CCN(CCOc2ccccc2-c2ccccc2)CC1)S(=O)(=O)c1cnn(C)c1
- microsomal CLint at 20 µM [1]: 167 µL/min/mg
- Ki [2]: 0.007 µM
- Ki (D(2) dopamine receptor): 0.035 µM
- Kb [3]: 0.041 µM
- inhibition [4]: < 20%
- Ki [5]: > 0.3 µM
- half-life at 20 µM [6]: 26.2 min
- Retention_time [7]: 4.88 min

SMILES: Cn1cc(S(=O)(=O)N(CC2CC2)C2CCN(CCOc3ccccc3-c3ccccc3)CC2)cn1
- microsomal CLint at 20 µM [1]: 55.9 µL/min/mg
- Ki [2]: 0.01 µM
- Ki (D(2) dopamine receptor): 0.016 µM
- Kb [3]: 0.079 µM
- inhibition [4]: < 20%
- Ki [5]: > 0.3 µM
- half-life at 20 µM [6]: 62 min
- Retention_time [7]: 5.46 min

SMILES: Cn1cc(S(=O)(=O)N(CC2CC2)C2CCN(CCOc3ccccc3C(C)(C)C)CC2)cn1
- microsomal CLint at 20 µM [1]: 77.9 µL/min/mg
- Ki [2]: 0.049 µM
- Ki (D(2) dopamine receptor): 0.23 µM
- Kb [3]: 0.064 µM
- inhibition [4]: < 20%
- Ki [5]: > 0.3 µM
- half-life at 20 µM [6]: 44.5 min
- Retention_time [7]: 5.74 min
